{"source": "ChEMBL document CHEMBL1240422", "about": "“Design, synthesis and biological evaluation of 3,5-diaryl-isoxazoline/isoxazole-pyrrolobenzodiazepine conjugates as potential anticancer agents” (2010)", "key": {"[1]": {"system": "ZR-75-1", "assay": "Anticancer activity against human ZR-75-1 cells after 48 hrs by SRB assay", "assay_type": "functional", "conditions": "ZR-75-1, 48 h", "in_short": "(§1)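 Cells grown in RPMI 1640 with 10% FBS and 2 mM L-glutamine, plated at densities set by doubling time, and preincubated 24 h at 37 °C, 5% CO2. Compounds were tested at four concentrations (0.1, 1, 10, 100) in triplicate wells with 48 h continuous exposure. Cells were fixed with cold TCA (10% final, 60 min, 4 °C) and stained with 0.4% SRB in 1% acetic acid (20 min, RT). Dye was eluted with 10 mM Trizma base and read at 540 nm (690 nm reference). Percent growth is relative to control wells, plate by plate.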"}, "[2]": {"system": "A2780", "assay": "Anticancer activity against human A2780 cells after 48 hrs by SRB assay", "assay_type": "functional", "conditions": "A2780, 48 h", "in_short": "(§2)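 Grown in RPMI 1640 with 10% FBS and 2 mM L-glutamine at 37 °C, 5% CO2. Seeded at densities set by doubling time, then preincubated 24 h. Continuous 48 h drug exposure at four concentrations (0.1, 1, 10, 100), triplicate wells. Fixed with cold TCA (final 10%) at 4 °C, 60 min. Stained with 0.4% SRB in 1% acetic acid, eluted with 10 mM Tris base, read at 540/690 nm. Percent growth versus control wells.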"}, "[3]": {"system": "KB", "assay": "Anticancer activity against human KB cells after 48 hrs by SRB assay", "assay_type": "functional", "in_short": "as §2"}, "[4]": {"system": "SiHa", "assay": "Anticancer activity against human SiHa cells after 48 hrs by SRB assay", "assay_type": "functional", "in_short": "as §1"}, "[5]": {"system": "A-375", "assay": "Cell cycle arrest in human A375 cells assessed as accumulation at G0/G1 phase at 4 uM after 24 hrs using propidium iodide staining by FACS", "assay_type": "functional", "in_short": "(§3)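 Treated A375 cells (24 h) were harvested with trypsin-EDTA and fixed in ice-cold 70% ethanol (4 °C, 30 min). After a PBS wash, they were incubated with 1 mg/mL RNase A (37 °C, 30 min) and stained with propidium iodide solution containing trisodium citrate and Triton X-100. DNA content was measured by flow cytometry on 20,000 events. Controls were DMSO-treated.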"}, "[6]": {"system": "A-375", "assay": "Cell cycle arrest in human A375 cells assessed as accumulation at S phase at 4 uM after 24 hrs using propidium iodide staining by FACS", "assay_type": "functional", "in_short": "as §3"}, "[7]": {"system": "A-375", "assay": "Cell cycle arrest in human A375 cells assessed as accumulation at G2/M phase at 4 uM after 24 hrs using propidium iodide staining by FACS", "assay_type": "functional", "in_short": "as §3"}, "[8]": {"system": "A-375", "assay": "Induction of apoptosis in human A375 cells assessed as increase in p53 protein level at 4 uM after 24 hrs by Western blotting", "assay_type": "functional, cell-based", "in_short": "(§4)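 A375 cells treated 24 h, then lysed in ice-cold RIPA buffer (1% NP-40, 0.5% deoxycholate, 0.1% SDS, protease inhibitors). Protein was quantified by Bradford, and 30 µg per lane run on 12% SDS-PAGE and transferred to PVDF. Blots were blocked 2 h at RT in TBST with 5% blocking powder, probed with primary antibody overnight at 4 °C, then HRP secondary (1:2000, 1 h RT), and read by chemiluminescence against β-actin loading control.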"}, "[9]": {"system": "A-375", "assay": "Induction of apoptosis in human A375 cells assessed as increase in PPAR protein level at 4 uM after 24 hrs by Western blotting", "assay_type": "functional, cell-based", "in_short": "(§5)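 A375 cells were treated for 24 h and lysed in ice-cold RIPA buffer (1% NP-40, 0.5% deoxycholate, 0.1% SDS, protease inhibitors). Protein was quantified by Bradford assay, and 30 µg/lane was run on 12% SDS-PAGE and transferred to PVDF. Membranes were blocked 2 h at RT in TBST with 5% blocker, incubated with primary antibody overnight at 4 °C, then with HRP secondary (1:2000, 1 h, RT). Detection was by chemiluminescence, with β-actin as loading control.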"}, "[10]": {"system": "A-375", "assay": "Induction of apoptosis in human A375 cells assessed as increase in cytochromeC protein level at 4 uM after 24 hrs by Western blotting", "assay_type": "functional, cell-based", "in_short": "as §4"}, "[11]": {"system": "A-375", "assay": "Induction of apoptosis in human A375 cells assessed as reduction in CDK2 protein level at 4 uM after 24 hrs by Western blotting", "assay_type": "functional, cell-based", "in_short": "as §5"}, "[12]": {"system": "A-375", "assay": "Induction of apoptosis in human A375 cells assessed as caspase3 activation at 4 uM after 24 hrs by fluorimetry", "assay_type": "functional, cell-based", "in_short": "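Caspase-3 activity was measured by a fluorometric assay on lysates of treated and untreated A375 cells.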"}}, "note": "The source made the active and inactive calls. The rule behind the calls is not given here."}
{"smiles": "COc1cc(C2=NOC(c3cc(OC)c(OC)c(OC)c3)C2)ccc1OCCCOc1cc2c(cc1OC)C(=O)N1CCC[C@H]1C=N2", "note": "(some centres not stated)", "values": [{"measurement": "GI50", "setting": "[1]", "result": "< 100", "unit": "nM"}, {"measurement": "GI50", "setting": "[2]", "result": "< 100", "unit": "nM"}, {"measurement": "GI50", "setting": "[3]", "result": "< 100", "unit": "nM"}, {"measurement": "GI50", "setting": "[4]", "result": "< 100", "unit": "nM"}, {"measurement": "Activity", "setting": "[5]", "result": 98.5, "unit": "%"}, {"measurement": "Activity", "setting": "[6]", "result": 1.1, "unit": "%"}, {"measurement": "Activity", "setting": "[7]", "result": 0.4, "unit": "%"}, {"measurement": "Activity", "setting": "[8]", "result": "Active"}, {"measurement": "Activity", "setting": "[9]", "result": "Active"}, {"measurement": "Activity", "setting": "[10]", "result": "Active"}, {"measurement": "Activity", "setting": "[11]", "result": "Active"}, {"measurement": "Activity", "setting": "[12]", "result": "Active"}]}
